In ChEMBL document CHEMBL1687888, “Synthesis, hypoxia-selective cytotoxicity of new 3-amino-1,2,4-benzotriazine-1,4-dioxide derivatives” (Eur J Med Chem, 2011):
The source made the active and inactive calls. No cut-off for these calls is given here.

Experiments:
PC-3 [1] = assay: Cytotoxicity against human PC3 cells for 72 hrs under normoxic condition by MTT assay; type: functional, cell-based; conditions: PC-3, 72 h
In short: (§1)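 RPMI-1640 with heat-inactivated 10% FBS plus penicillin/streptomycin; hypoxia 3% O2, 5% CO2 or normoxia 20% O2, 5% CO2, 37 °C. Compounds dissolved in DMSO at 10.0 mg/mL (stock), then diluted; cells seeded 5×10³ per well. Viability read by MTT kit; IC50 taken as concentration giving 50% absorbance inhibition versus control cells.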

K562 [2] = assay: Cytotoxicity against human K562 cells for 72 hrs under hypoxic condition by MTT assay; type: functional, cell-based; conditions: K562, 72 h; in short: as §1
KB [3] = assay: Cytotoxicity against human KB cells for 72 hrs under hypoxic condition by MTT assay; type: functional, cell-based; in short: as §1
KB [4] = assay: Cytotoxicity against human KB cells for 72 hrs under normoxic condition by MTT assay; type: functional, cell-based; in short: as §1
SMMC-7721 [5] = assay: Cytotoxicity against human SMMC7721 cells for 72 hrs under normoxic condition by MTT assay; type: functional, cell-based; conditions: SMMC-7721, 72 h; in short: as §1
A549 [6] = assay: Cytotoxicity against human A549 cells for 72 hrs under normoxic condition by MTT assay; type: functional, cell-based; conditions: A549, 72 h; in short: as §1
A549 [7] = assay: Cytotoxicity against human A549 cells for 72 hrs under hypoxic condition by MTT assay; type: functional, cell-based; conditions: A549, 72 h; in short: as §1
SMMC-7721 [8] = assay: Cytotoxicity against human SMMC7721 cells for 72 hrs under hypoxic condition by MTT assay; type: functional, cell-based; conditions: SMMC-7721, 72 h; in short: as §1
PC-3 [9] = assay: Cytotoxicity against human PC3 cells for 72 hrs under hypoxic condition by MTT assay; type: functional, cell-based; conditions: PC-3, 72 h; in short: as §1
K562 [10] = assay: Cytotoxicity against human K562 cells for 72 hrs under normoxic condition by MTT assay; type: functional, cell-based; conditions: K562, 72 h; in short: as §1
K562 [11] = assay: Induction of apoptosis in human K562 cells under normoxic condition assessed as DNA fragmentation at 10 uM for 48 hrs using propidium iodide by flow cytometry; type: functional, cell-based
In short: (§2)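 K562 held under hypoxia (3% O2, 5% CO2) or normoxia (20% O2, 5% CO2) at 37 °C, treated 48 h. Cells washed in PBS, fixed in 75% ethanol at −20 °C overnight, RNase-treated 30 min at 37 °C, PI-stained 30 min at room temperature in the dark. DNA content and apoptotic fraction read by flow cytometry.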

K562 [12] = assay: Induction of apoptosis in human K562 cells under normoxic condition assessed as accumulation at Sub-G1 phase at 10 uM for 48 hrs using propidium iodide by flow cytometry (reference value: 5.27%); type: functional
K562 [13] = assay: Induction of apoptosis in human K562 cells under hypoxic condition assessed as decrease in XIAP level at 10 uM for 48 hrs by Western blotting
K562 [14] = assay: Induction of apoptosis in human K562 cells under hypoxic condition assessed as caspase-3 cleavage at 10 uM for 48 hrs by Western blotting; type: functional, cell-based
In short: (§3)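 K562 treated 48 h under hypoxia (3% O2) or normoxia (20% O2), 5% CO2, 37 °C. Lysis buffer: 150 mM NaCl, 50 mM Tris-HCl pH 8.0, 2 mM EGTA, 2 mM EDTA, 25 mM NaF, 25 mM β-glycerophosphate, 0.2% Triton X-100, 0.3% NP-40, 0.1 mM PMSF. Extracts immunoblotted for procaspase-3, cleaved caspase-3, PARP and XIAP.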

K562 [15] = assay: Induction of apoptosis in human K562 cells under hypoxic condition assessed as decrease in procaspase-3 level at 10 uM for 48 hrs by Western blotting
K562 [16] = assay: Induction of apoptosis in human K562 cells under hypoxic condition assessed as decrease in XIAP level at 10 uM for 48 hrs by Western blotting; type: functional, cell-based; in short: as §3
K562 [17] = assay: Induction of apoptosis in human K562 cells under hypoxic condition assessed as accumulation at Sub-G1 phase at 10 uM for 48 hrs using propidium iodide by flow cytometry (reference value: 13.03%); type: functional
K562 [18] = assay: Induction of apoptosis in human K562 cells under hypoxic condition assessed as decrease in PARP level at 10 uM for 48 hrs by Western blotting; type: functional, cell-based; in short: as §3
K562 [19] = assay: Induction of apoptosis in human K562 cells under hypoxic condition assessed as decrease in procaspase-3 level at 10 uM for 48 hrs by Western blotting; type: functional, cell-based; in short: as §3
K562 [20] = assay: Induction of apoptosis in human K562 cells under hypoxic condition assessed as decrease in PARP level at 10 uM for 48 hrs by Western blotting
K562 [21] = assay: Induction of apoptosis in human K562 cells under hypoxic condition assessed as DNA fragmentation at 10 uM for 48 hrs using propidium iodide by flow cytometry; type: functional, cell-based; in short: as §2

Structure (SMILES)	IC50 (PC-3 [1])	IC50 (K562 [2])	IC50 (KB [3])	IC50 (KB [4])	IC50 (SMMC-7721 [5])	IC50 (A549 [6])	IC50 (A549 [7])	IC50 (SMMC-7721 [8])	IC50 (PC-3 [9])	IC50 (K562 [10])	also measured
CCCCOCNc1n[n+]([O-])c2ccccc2[n+]1[O-]	14.7 µM	3.24 µM	15.2 µM	1.75 µM	21.1 µM	6.31 µM	2.32 µM	3.99 µM	6.01 µM	17.6 µM	
CC(OCNc1n[n+]([O-])c2ccccc2[n+]1[O-])c1ccccc1 (configuration not stated)	6.08 µM	2.24 µM	14 µM	2.51 µM	12.9 µM	2.71 µM	2.81 µM	2.47 µM	10.7 µM	8.72 µM	
[O-][n+]1nc(NCOCc2ccc(Cl)cc2)[n+]([O-])c2ccccc21	5.76 µM	1.85 µM	8.26 µM	1.3 µM	14.5 µM	1.47 µM	2.19 µM	0.81 µM	5.1 µM	3.26 µM	
COc1ccc(COCNc2n[n+]([O-])c3ccccc3[n+]2[O-])cc1	14.5 µM	0.66 µM	14.2 µM	4.06 µM	22 µM	7.64 µM	3.32 µM	1.15 µM	52.8 µM	20.1 µM	Activity (K562 [11]): Active; Activity (K562 [12]): 14.95%; Activity (K562 [13]): Active; Activity (K562 [14]): Active; Activity (K562 [15]): Active; Activity (K562 [16]): Active; Activity (K562 [17]): 54.24%; Activity (K562 [18]): Active; Activity (K562 [19]): Active; Activity (K562 [20]): Active; Activity (K562 [21]): Active
Nc1n[n+]([O-])c2ccccc2[n+]1[O-] [TIRAPAZAMINE]	21 µM	1.81 µM	18.7 µM	6.29 µM	32.8 µM	7.43 µM	1.93 µM	4.75 µM	1.17 µM	19.4 µM	
CCCCCOCNc1n[n+]([O-])c2ccccc2[n+]1[O-]	9.2 µM	3.3 µM	39.5 µM	1.22 µM	17 µM	6.46 µM	2.9 µM	3.05 µM	8.51 µM	14.5 µM	
[O-][n+]1nc(NCOCc2ccc(C(F)(F)F)cc2)[n+]([O-])c2ccccc21	7.65 µM	1.24 µM	19.8 µM	0.39 µM	9.45 µM	8.42 µM	4.27 µM	0.78 µM	9.31 µM	18.3 µM	Activity (K562 [11]): Active; Activity (K562 [12]): 9.5%; Activity (K562 [13]): Active; Activity (K562 [14]): Active; Activity (K562 [15]): Active; Activity (K562 [16]): Active; Activity (K562 [17]): 32.11%; Activity (K562 [18]): Active; Activity (K562 [19]): Active; Activity (K562 [20]): Active; Activity (K562 [21]): Active
COCNc1n[n+]([O-])c2ccccc2[n+]1[O-]	7.51 µM	3.79 µM	9.07 µM	1.58 µM	6.67 µM	7.45 µM	2.77 µM	2.48 µM	4.27 µM	7.8 µM	
CCCOCNc1n[n+]([O-])c2cc(OC)ccc2[n+]1[O-]	6.57 µM	3.52 µM	12 µM	3.2 µM	2.88 µM	2.81 µM	2.54 µM	1.07 µM	10.6 µM	4.28 µM	
CCCOCNc1n[n+]([O-])c2ccccc2[n+]1[O-]	14.2 µM	3.89 µM	10.2 µM	1.95 µM	19.5 µM	7.46 µM	3.74 µM	5.53 µM	7.4 µM	17.6 µM	
